ChEMBL document CHEMBL1127079, “Substituted chromenes as potent, orally active 5-lipoxygenase inhibitors” (J Med Chem, 1993)

Assays:
[1] = biological target: T1, Polyunsaturated fatty acid 5-lipoxygenase (Homo sapiens) (UniProt P09917); experiment: Ex vivo inhibition of LTB4 production by measurement of A-23187-stimulated LTB-4 production in dog blood at 1 mg/kg po.; assay type: functional, organism-based; set-up: dose 1 mg/kg; details: Canis lupus familiaris, target entry is the homologue from another species
T1 sequence (whole entry): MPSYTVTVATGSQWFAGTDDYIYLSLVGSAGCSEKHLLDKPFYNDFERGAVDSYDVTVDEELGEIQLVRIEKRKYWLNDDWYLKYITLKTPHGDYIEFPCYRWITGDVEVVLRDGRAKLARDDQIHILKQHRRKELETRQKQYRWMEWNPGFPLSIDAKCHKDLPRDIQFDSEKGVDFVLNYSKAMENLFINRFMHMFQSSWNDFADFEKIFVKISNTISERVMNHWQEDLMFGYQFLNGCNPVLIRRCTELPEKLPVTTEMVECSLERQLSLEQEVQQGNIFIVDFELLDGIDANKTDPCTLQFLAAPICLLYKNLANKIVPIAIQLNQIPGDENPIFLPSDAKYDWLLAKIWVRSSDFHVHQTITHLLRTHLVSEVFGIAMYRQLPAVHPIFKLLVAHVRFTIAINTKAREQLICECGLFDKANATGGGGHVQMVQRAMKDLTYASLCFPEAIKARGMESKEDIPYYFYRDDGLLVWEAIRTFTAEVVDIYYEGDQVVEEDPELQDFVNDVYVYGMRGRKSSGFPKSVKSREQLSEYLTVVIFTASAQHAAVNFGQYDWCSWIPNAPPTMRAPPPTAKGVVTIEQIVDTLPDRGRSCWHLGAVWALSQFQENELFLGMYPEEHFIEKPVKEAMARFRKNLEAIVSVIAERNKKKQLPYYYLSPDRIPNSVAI
Summary of the method: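 Fasted beagles (8–15 kg) dosed orally by intubation, suspension in 3% cornstarch with 0.33% Tween 80 and 5% PEG 400, 5 mL/kg. Blood at -1, 0, 0.25–24 h stimulated ex vivo with A23187 100 μM + fMLP 10 μM final, 15 min, 37 °C; plasma LTB4 by RIA; percent inhibition relative to mean predose (-1, 0 h) values.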

[2] = Duration of action where maximum inhibition of LTB4 formation is achieved at 3 mg/kg po; assay type: functional, organism-based; set-up: dose 3 mg/kg; details: Canis lupus familiaris
Summary of the method: (§1)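 Beagle dogs (8–15 kg, fasted 16–18 h, water allowed) dosed by oral intubation as suspension in 3% cornstarch/0.33% Tween 80/5% PEG 400 in water, 5 mL/kg. Jugular blood at -1, 0, 0.25, 0.5, 1, 3, 6, 9, 24 h; 1-mL aliquots stimulated 15 min at 37 °C with A23187 100 μM plus fMLP 10 μM (final); plasma LTB4 by RIA. DA read graphically: time from maximum inhibition to 50% of maximum.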

[3] = biological target: T1, Polyunsaturated fatty acid 5-lipoxygenase (Homo sapiens); experiment: Ex vivo inhibition of LTB-4 determined by measurement of A-23187-stimulated LTB-4 production in dog blood at 1 mg/kg iv; assay type: functional, organism-based; set-up: dose 1 mg/kg
Summary of the method: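 Beagles (8–15 kg, fasted 16–18 h) given iv forearm bolus in DMA/PEG 400 (25:75), 0.1 mL/kg. Jugular blood (serine/heparin) sampled -1 to 24 h; 1-mL aliquots stimulated with A23187 100 μM + fMLP 10 μM final for 15 min at 37 °C, one aliquot unstimulated. Plasma LTB4 by RIA; inhibition versus mean of -1 and 0 h predose values.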

[4] = biological target: T2, Polyunsaturated fatty acid lipoxygenase ALOX12 (Homo sapiens, UniProt P18054); experiment: Inhibitory concentration against human platelet 12-lipoxygenase; assay type: functional
T2 sequence (P18054 whole entry): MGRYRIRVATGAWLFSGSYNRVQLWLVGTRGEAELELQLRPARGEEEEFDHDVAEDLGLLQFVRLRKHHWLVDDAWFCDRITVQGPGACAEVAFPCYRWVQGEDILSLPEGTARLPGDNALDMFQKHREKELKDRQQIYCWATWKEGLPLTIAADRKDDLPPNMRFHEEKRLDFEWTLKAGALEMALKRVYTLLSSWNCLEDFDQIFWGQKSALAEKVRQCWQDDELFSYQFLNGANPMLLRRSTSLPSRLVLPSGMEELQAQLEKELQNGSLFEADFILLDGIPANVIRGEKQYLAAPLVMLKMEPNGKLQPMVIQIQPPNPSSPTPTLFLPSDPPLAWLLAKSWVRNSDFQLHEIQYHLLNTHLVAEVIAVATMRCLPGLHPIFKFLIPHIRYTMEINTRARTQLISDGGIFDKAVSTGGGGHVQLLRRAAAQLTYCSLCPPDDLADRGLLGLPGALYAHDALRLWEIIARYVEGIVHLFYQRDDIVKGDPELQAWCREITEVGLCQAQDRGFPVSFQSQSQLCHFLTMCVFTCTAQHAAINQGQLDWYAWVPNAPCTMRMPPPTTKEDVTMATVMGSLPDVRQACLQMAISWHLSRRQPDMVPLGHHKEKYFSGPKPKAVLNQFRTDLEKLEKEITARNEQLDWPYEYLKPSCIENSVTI
Summary of the method: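 Cytoplasmic fraction of lysed human platelets, diluted to give 50% AA conversion, preincubated with inhibitor 5 min at 37 °C in 0.1 M Tris-HCl pH 8.0 with 1 mM glutathione and 10 μM indomethacin. 1-[14C]AA added, 15 min at 37 °C; 12-HETE separated by TLC and counted.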

[5] = Duration of action is where maximum inhibition of LTB4 formation is achieved at 1 mg/kg po; assay type: functional, organism-based; set-up: dose 1 mg/kg; details: Canis lupus familiaris; summary of the method: as §1
[6] = Duration of action where maximum inhibition of LTB4 formation is achieved at 10 mg/kg po; assay type: functional, organism-based; set-up: dose 10 mg/kg; details: Canis lupus familiaris; summary of the method: as §1
[7] = test system: Arachidonate 5-lipoxygenase (Canis lupus familiaris); experiment: Ex vivo inhibition of LTB-4 determined by measurement of A-23187-stimulated LTB-4 production in dog blood at 10 mg/kg po; details: target entry is the homologue from another species
[8] = Duration of action where maximum inhibition of LTB4 formation is achieved at 1 mg/kg iv; assay type: functional, organism-based; set-up: dose 1 mg/kg; details: Canis lupus familiaris
Summary of the method: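 Beagle dogs (8–15 kg, fasted) given iv bolus in forearm in DMA/PEG 400 (25:75), 0.1 mL/kg. Blood at -1, 0, 0.08, 0.25, 0.5, 1, 3, 6, 9, 24 h; aliquots stimulated with A23187 100 μM + fMLP 10 μM final, 15 min, 37 °C; plasma LTB4 by RIA. DA taken graphically from maximum inhibition to 50%-of-maximum level.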

[9] = Duration of action where maximum inhibition of LTB4 formation is achieved at 1 mg/kg po; assay type: functional, organism-based; set-up: dose 1 mg/kg; details: Canis lupus familiaris; summary of the method: as §1
[10] = test system: Arachidonate 5-lipoxygenase (Canis lupus familiaris); experiment: Ex vivo inhibition of LTB-4 determined by measurement of A-23187-stimulated LTB-4 production in dog blood at 3 mg/kg po; details: target entry is the homologue from another species
[11] = biological target: T3, Prostaglandin G/H synthase (cyclooxygenase) (Ovis aries, UniProt P05979+P79208); experiment: Inhibitory concentration against sheep seminal vesicle Prostaglandin G/H synthase; assay type: functional, tissue-based
T3 sequence (P05979 whole entry): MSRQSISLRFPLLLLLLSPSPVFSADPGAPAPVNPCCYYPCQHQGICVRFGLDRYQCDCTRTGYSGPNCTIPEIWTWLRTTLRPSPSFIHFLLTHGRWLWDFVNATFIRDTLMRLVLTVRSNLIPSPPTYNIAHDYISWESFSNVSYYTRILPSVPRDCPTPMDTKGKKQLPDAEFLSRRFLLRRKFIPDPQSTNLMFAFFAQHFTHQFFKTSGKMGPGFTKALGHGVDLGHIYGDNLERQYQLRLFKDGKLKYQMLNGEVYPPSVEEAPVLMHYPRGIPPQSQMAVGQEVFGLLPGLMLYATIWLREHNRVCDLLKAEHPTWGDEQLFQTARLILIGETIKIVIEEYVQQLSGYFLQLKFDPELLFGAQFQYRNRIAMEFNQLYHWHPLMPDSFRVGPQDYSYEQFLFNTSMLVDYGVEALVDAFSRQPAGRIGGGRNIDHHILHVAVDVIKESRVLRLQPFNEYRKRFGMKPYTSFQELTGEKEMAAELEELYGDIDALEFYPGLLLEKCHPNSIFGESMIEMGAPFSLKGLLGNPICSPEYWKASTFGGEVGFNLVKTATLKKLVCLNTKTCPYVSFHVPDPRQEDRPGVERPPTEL
T3 sequence (P79208 whole entry): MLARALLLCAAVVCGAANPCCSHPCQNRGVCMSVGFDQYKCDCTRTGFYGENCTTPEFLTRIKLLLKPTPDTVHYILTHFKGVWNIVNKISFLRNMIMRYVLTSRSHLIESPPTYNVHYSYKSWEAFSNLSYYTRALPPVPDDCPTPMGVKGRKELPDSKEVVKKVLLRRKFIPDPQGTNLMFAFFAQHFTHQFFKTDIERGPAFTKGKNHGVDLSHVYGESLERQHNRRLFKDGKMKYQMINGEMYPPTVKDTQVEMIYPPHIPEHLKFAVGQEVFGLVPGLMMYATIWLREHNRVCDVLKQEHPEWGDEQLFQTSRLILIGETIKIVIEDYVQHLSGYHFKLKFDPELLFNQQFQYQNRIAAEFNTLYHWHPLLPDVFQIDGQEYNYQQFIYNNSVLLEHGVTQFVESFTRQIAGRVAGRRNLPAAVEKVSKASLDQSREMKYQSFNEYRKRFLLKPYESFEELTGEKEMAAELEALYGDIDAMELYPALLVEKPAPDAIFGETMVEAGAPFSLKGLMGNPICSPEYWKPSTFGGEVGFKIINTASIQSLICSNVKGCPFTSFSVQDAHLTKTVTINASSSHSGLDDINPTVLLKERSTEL
Summary of the method: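 Lyophilized sheep seminal vesicle microsomes as cyclooxygenase source; conversion of [14C]AA to PGE2 with compounds over a wide concentration range in 0.1 M Tris-HCl pH 8.4 (or 1% ethanol). PGs extracted into ethyl acetate, separated by TLC, PGE2 zones counted by scintillation.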

Row | Structure (SMILES) | inhibition [1] [%] | inhibition [3] [%] | Duration [8] [h] | Duration [9] [h] | further results
1 | NC(=O)N(O)CC1=Cc2cc(OCc3ccc(C(F)(F)F)cc3)ccc2OC1 | – | 82 | 3 | – | Duration [6]: > 6 h; inhibition [7]: > 95%
2 | CCCCCCOc1ccc2c(c1)C=C(CN(O)C(N)=O)CO2 | – | – | – | – | Duration [2]: 2.2 h; inhibition [10]: 60%
3 | CC(c1cc2ccccc2s1)N(O)C(N)=O (stereo not drawn) [ZILEUTON] | – | – | – | – | IC50 [4]: 55 µM
4 | NC(=O)N(O)CC1=Cc2cc(Br)ccc2OC1 | – | – | – | – | Duration [6]: 3.8 h; inhibition [7]: > 95%
5 | CC1Oc2ccc(Oc3ccccc3)cc2C=C1CN(O)C(N)=O (stereo not drawn) | > 95 | > 95 | 5 | 9 | –
6 | CC1(C)Oc2ccc(Oc3ccccc3)cc2C=C1CN(O)C(N)=O | 65 | – | – | 2.6 | –
7 | CC1Oc2ccc(OCc3ccccc3)cc2C=C1CN(O)C(N)=O (stereo not drawn) | 91 | – | – | 2.8 | –
8 | CNC(=O)N(O)CC1=Cc2cc(Oc3ccccc3)ccc2OC1 | > 95 | > 95 | 8.4 | 11 | –
9 | NC(=O)N(O)CC1=Cc2cc(OCc3ccccc3)ccc2OC1 | 59 | > 95 | 19 | – | Duration [6]: > 6 h; inhibition [7]: > 95%; inhibition [10]: > 95%; Duration [5]: 5 h
10 | C=CCNC(=O)N(O)CC1=Cc2cc(Oc3ccccc3)ccc2OC1 | 80 | – | – | – | Duration [5]: 4.2 h

Second part, led by results:

Row | inhibition [1] [%] | inhibition [3] [%] | Duration [8] [h] | Duration [9] [h] | Structure (SMILES) | further results
11 | > 95 | > 95 | – | – | NC(=O)N(O)CC1=Cc2cc(Oc3ccccc3)ccc2OC1 | Duration [2]: 35 h; IC50 [4]: 0.64 µM; Duration [5]: 14 h
12 | 60 | – | – | 1 | NC(=O)N(O)CC1=Cc2cc(-c3ccccc3)ccc2OC1 | –
13 | > 90 | – | – | 4 | NC(=O)N(O)CC1=Cc2cc(OCCCc3ccccc3)ccc2OC1 | Duration [2]: > 6 h; inhibition [10]: > 95%
14 | – | > 95 | 8.1 | – | CCCNC(=O)N(O)CC1=Cc2cc(Oc3ccccc3)ccc2OC1 | –
15 | > 95 | > 95 | 7.4 | 4.8 | NC(=O)N(O)CC1COc2ccc(Oc3ccccc3)cc2C1 (stereo not drawn) | –
16 | – | – | 1.2 | – | COc1ccc2c(c1)C=C(CN(O)C(N)=O)CO2 | Duration [6]: > 6 h
17 | > 95 | > 95 | 20 | – | CNC(=O)N(O)CC1=Cc2cc(Oc3ccc(F)cc3)ccc2OC1 | Duration [2]: 42 h; IC50 [11]: > 100 µM; IC50 [4]: 0.41 µM; Duration [5]: 15 h
18 | 60 | > 95 | 5.1 | 3.8 | CCNC(=O)N(O)CC1=Cc2cc(Oc3ccccc3)ccc2OC1 | –
19 | > 95 | > 95 | – | – | NC(=O)N(O)CC1=Cc2cc(Oc3ccc(F)cc3)ccc2OC1 | Duration [5]: 13 h
